Experimental data taken from ChEMBL document CHEMBL5705892, “MK-2206, an allosteric Akt inhibitor, enhances antitumor efficacy by standard chemotherapeutic agents or molecular targeted drugs in vitro and in vivo” (Mol Cancer Ther, 2010).
Calls of active or inactive are those of the source. No cut-off for these calls is given here.

Tests used:
[1] = test system: HCC1954; experiment: Antiproliferative activity against human HCC1954 cells assessed as reduction in cell proliferation measured after 72 hrs by celltiter-glo assay; assay type: functional, cell-based; settings: HCC1954, 72 h
Summary of the method: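 Cells in RPMI 1640 with 10% heat-inactivated FBS at 37°C and 5% CO₂ were seeded at 2 to 3 × 10³ per well. […] Growth was read as cellular ATP by CellTiter-Glo.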

[2] = test system: SK-OV-3; experiment: Synergistic antiproliferative activity against human SK-OV-3 cells assessed as combination index at ED50 measured after 72 hrs in presence of lapatinib by celltiter-glo assay; assay type: functional
[3] = test system: NCI-H292; experiment: Synergistic antiproliferative activity against human NCI-H292 cells assessed as combination index at ED75 measured after 72 hrs in presence of erlotinib by celltiter-glo assay; assay type: functional
[4] = test system: MDA-MB-468; experiment: Synergistic antiproliferative activity against human MDA-MB-468 cells assessed as combination index at ED75 measured after 72 hrs in presence of lapatinib by celltiter-glo assay; assay type: functional
[5] = biological target: RAC-alpha serine/threonine-protein kinase (Homo sapiens) (UniProt P31749); experiment: Inhibition of AKT in human A-431 cells assessed as reduction in PRAS40 phosphorylation at T246 residue at 5 umol/L measured after 5 hrs by Western blot analysis; assay type: cell-based; settings: dose 5.0 µmol/L
Sequence of RAC-alpha serine/threonine-protein kinase (Homo sapiens) (P31749 whole entry): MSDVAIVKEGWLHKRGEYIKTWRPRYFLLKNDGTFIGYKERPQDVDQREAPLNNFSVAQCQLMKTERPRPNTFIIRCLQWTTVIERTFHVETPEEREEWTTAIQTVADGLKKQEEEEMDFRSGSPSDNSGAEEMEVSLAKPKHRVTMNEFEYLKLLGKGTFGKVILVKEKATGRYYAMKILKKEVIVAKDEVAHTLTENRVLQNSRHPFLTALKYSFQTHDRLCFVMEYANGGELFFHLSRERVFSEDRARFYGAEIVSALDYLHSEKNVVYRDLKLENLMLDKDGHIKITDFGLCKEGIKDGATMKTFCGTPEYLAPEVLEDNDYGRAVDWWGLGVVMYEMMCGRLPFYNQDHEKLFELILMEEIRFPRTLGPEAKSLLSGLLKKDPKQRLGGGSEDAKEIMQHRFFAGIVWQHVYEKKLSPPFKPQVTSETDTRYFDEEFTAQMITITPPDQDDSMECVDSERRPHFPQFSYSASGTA
Summary of the method: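 Cells were lysed in Tris-HCl pH 7.5, 150 mM NaCl, 1% Triton X-100 with protease and phosphatase inhibitors. Lysates were run on SDS-PAGE, transferred to nitrocellulose and probed with phospho-specific antibodies.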

[6] = test system: NCI-H292; experiment: Antitumor activity against human NCI-H292 cells xenografted in CD-1 mouse assessed as tumor growth suppression at 120 mg/kg, po administered 3 times per week for 2 weeks and measured twice a week during compound dosing by caliper method; assay type: functional, organism-based
Summary of the method: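 Female CD1-nude mice carried s.c. NCI-H292 cells in Matrigel/PBS and were randomized at 0.2 cm³, n = 5. […] MK-2206 (30% Captisol) was given 2 h later at 120 mg/kg po on days 0, 2, 4, 7, 9, 11, or at 360 mg/kg on days 0 and 7. Control received vehicle. Caliper volume twice weekly.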

[7] = Toxicity in human NCI-H292 cells xenografted CD-1 mouse assessed as death at 120 mg/kg, po administered 3 times per week for 2 weeks and measured during compound dosing; assay type: organism-based; settings: in vivo, 336 h
Summary of the method: (§1)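 NCI-H292 cells in 50% Matrigel/PBS injected s.c. into flank of female CD1-nude mice; dosing began after 2 wk at mean tumour 0.2 cm³, n = 5/group. […] Body weight and signs monitored; treatment ended day 16.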

[8] = Toxicity in human NCI-H292 cells xenografted CD-1 mouse assessed as weight loss at 360 mg/kg, po administered once a week for 2 weeks starting 2 hrs post-erlotinib treatment and measured during compound dosing; assay type: organism-based; settings: in vivo, 336 h; summary of the method: as §1
[9] = test system: HCC70; experiment: Synergistic antiproliferative activity against human HCC70 cells assessed as combination index at ED90 treated 24 hrs prior to lapatinib and measured after 72 hrs by celltiter-glo assay; assay type: functional; settings: time 96 hrs
[10] = test system: SK-OV-3; experiment: Synergistic antiproliferative activity against lapatinib pretreated human SK-OV-3 cells assessed as combination index at ED90 measured after 72 hrs by celltiter-glo assay; assay type: functional
[11] = Toxicity in human HCC70 cells xenografted CB17/icr SCID mouse assessed as mortality at 120 mg/kg, po administered 3 times per week for 3 weeks starting 2 hrs post-lapatinib treatment and measured during compound dosing; assay type: organism-based; settings: in vivo, 504 h
Summary of the method: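 HCC70 cells in 50% Matrigel/PBS injected s.c. into flank of female C.B-17/ICR-scid mice; dosing began after 3 wk, groups randomized at mean tumour 0.2 cm³ (n = 5). Lapatinib 100 mg/kg p.o. in distilled water, 5 d/wk for 3 wk; MK-2206 in 30% Captisol p.o. 3×/wk for 3 wk, given 2 h after lapatinib. Body weight and physical signs monitored throughout.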

[12] = Toxicity in human SK-OV-3 cells xenografted CB17/icr SCID mouse assessed as mortality at 60 to 120 mg/kg, po administered 3 times per week for 2 weeks starting 2 hrs post lapatinib treatment and measured during compound dosing; assay type: organism-based; settings: in vivo, 336 h, dose 60-120 mg/kg
Summary of the method: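 SK-OV-3 cells in 50% Matrigel/PBS injected s.c. into flank of female C.B-17/ICR-scid mice; dosing began after 3 wk, randomized at mean tumour 0.13 cm³ (n = 5). Lapatinib 100 mg/kg p.o. in distilled water 5 d/wk for 2 wk; MK-2206 in 30% Captisol p.o. days 0, 2, 4, 7, 9, 11. Body weight and physical signs monitored.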

[13] = test system: BT-20; experiment: Synergistic antiproliferative activity against human BT-20 cells assessed as combination index at ED90 measured after 72 hrs in presence of docetaxel by celltiter-glo assay; assay type: functional
Summary of the method: (§2)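 Cells grown in RPMI 1640 with 10% heat-inactivated FBS at 37°C, 5% CO₂. Seeded at 2 to 3 × 10³ per well; drugs added 24 h later. […] Viability read as cellular ATP by CellTiter-Glo. CI calculated by Chou–Talalay from median-effect plots at ED50, ED75 and ED90.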

[14] = test system: HCC70; experiment: Synergistic antiproliferative activity against human HCC70 cells assessed as combination index at ED90 measured after 72 hrs in presence of docetaxel by celltiter-glo assay; assay type: functional; summary of the method: as §2
[15] = test system: A2780; experiment: Synergistic antiproliferative activity against human A2780 cells assessed as combination index at ED50 measured after 72 hrs in presence of doxorubicin by celltiter-glo assay; assay type: functional
Summary of the method: (§3)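 Cells were seeded at 2–3 × 10³ per well in RPMI 1640 with 10% FBS. At 24 h, MK-2206 and the partner drug were added simultaneously at constant concentration ratios spanning each agent's IC₅₀, for 72 h. Growth was read as cellular ATP by CellTiter-Glo. CI was taken from median-effect plots of each agent alone and in combination (Chou–Talalay), at ED₅₀, ED₇₅ and ED₉₀.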

[16] = test system: A2780; experiment: Synergistic antiproliferative activity against human A2780 cells assessed as combination index at ED75 measured after 72 hrs in presence of 5-FU by celltiter-glo assay; assay type: functional; summary of the method: as §3
[17] = test system: NCI-H460; experiment: Synergistic antiproliferative activity against human NCI-H460 cells assessed as combination index at ED50 measured after 72 hrs in presence of camptothecin by celltiter-glo assay; assay type: functional
[18] = test system: NCI-H460; experiment: Synergistic antiproliferative activity against human NCI-H460 cells assessed as combination index at ED75 measured after 72 hrs in presence of gemcitabine by celltiter-glo assay; assay type: functional
[19] = test system: A2780; experiment: Cell cycle arrest in human A2780 cells assessed as increase in accumulation of cells at sub-G1 phase measured after 72 hrs in presence of doxorubicin by propidium iodide staining based flow cytometry; assay type: functional
[20] = biological target: RAC-alpha serine/threonine-protein kinase (Homo sapiens) (UniProt P31749); experiment: Inhibition of AKT phosphorylation at S473 residue in human NCI-H661 cells at 3 umol/L measured after 4 to 24 hrs in presence of gemcitabine by MSD assay; settings: time 4-24 hrs
[21] = biological target: RAC-alpha serine/threonine-protein kinase (Homo sapiens) (UniProt P31749); experiment: Inhibition of AKT phosphorylation at S473 residue in human NCI-H661 cells at 3 umol/L measured after 4 to 24 hrs in presence of carboplatin by MSD assay; settings: time 4-24 hrs

Molecule Cl.NC1(c2ccc(-c3nc4ccn5c(=O)[nH]nc5c4cc3-c3ccccc3)cc2)CCC1 has an IC50 [1] of 2900 nM, a CI50 [2] of 0.07 and a CI75 [3] of 0.31. The CI75 [4] was 0.25, the inhibition [5] was “Active” and the Activity [6] was “inactive”. The Activity [7] was “Non-Toxic”, the Activity [8] was “Toxic” and the CI90 [9] was 0.18. For the same molecule, the CI90 [10] was 0.18, the Activity [11] was “Non-Toxic” and the Activity [12] was “Non-Toxic”. For the same molecule, the CI90 [13] was 0.5, the CI90 [14] was 0.5 and the CI50 [15] was 0.7. For the same molecule, the CI75 [16] was 0.54, the CI50 [17] was 0.39 and the CI75 [18] was 0.39. The Activity [19] was “Dose-Dependent Effect”, the inhibition [20] was “Active” and the inhibition [21] was “Active”.
